Results collected from several papers.
Read-out: microbial growth

SMILES	organism	method	strain	time	MIC
CC(C)(C)C(=O)C(Oc1ccc(Cl)cc1)n1ccnc1 (centres unmarked)	Saccharomyces cerevisiae				20 to 25 µM
Cc1ccc(C)n1-c1ccc(-c2nnc(-c3ccc(N(C)C)cc3)[nH]2)cc1	Saccharomyces cerevisiae	broth dilution	ATCC9763		62.5 µg/mL
Oc1c(F)cc(-c2nc(-c3ccc(Oc4ccc(C(F)(F)F)cc4)cc3)no2)cc1F	Clostridioides difficile	broth dilution	ATCC43255	48 h	2 to 4 µg/mL
CNc1ccc(-c2nc(-c3ccc(Oc4ccccc4)cc3)no2)cc1	Clostridioides difficile	broth dilution		48 h	8 µg/mL
Cc1ccc(C)n1-c1ccc(-c2nnc(S)s2)cc1	Saccharomyces cerevisiae	broth dilution	ATCC9763		62.5 µg/mL
CC(CN)c1ccc(Oc2ccc(-c3noc(-c4ccc(O)cc4)n3)cc2)cc1.Cl (racemic)	Clostridioides difficile	broth dilution		48 h	16 µg/mL
Cc1cc(C)n(C(=O)c2ccc(-n3c(C)ccc3C)cc2)n1	Saccharomyces cerevisiae	broth dilution	ATCC9763		> 500 µg/mL
CC1(C)S[C@@H]2[C@H](NC(=O)[C@H](N)c3ccccc3)C(=O)N2[C@H]1C(=O)O	Shigella sonnei	broth dilution	ATCC25931		4 µg/mL
Cc1ncc([N+](=O)[O-])n1CCO	Clostridioides difficile	broth dilution	R20291		> 0.5 µg/mL
Oc1ccc(-c2nc(-c3ccc(Oc4ccccc4)cc3)no2)cc1	Clostridioides difficile	broth dilution		48 h	6 µg/mL
Oc1ccc(-c2nc(-c3ccc(Oc4ccc(I)cc4)cc3)no2)cc1	Clostridioides difficile	broth dilution	ATCC43255	48 h	8 to 128 µg/mL
Cc1ccc(C)n1-c1ccc(-c2nnco2)cc1	Saccharomyces cerevisiae	broth dilution	ATCC9763		125 µg/mL
O=C(O)COc1ccc(Oc2ccc(-c3noc(-c4ccc(O)cc4)n3)cc2)cc1	Clostridioides difficile	broth dilution		48 h	50 µg/mL
Cc1cc(=O)[nH]n1C(=O)c1ccc(-n2c(C)ccc2C)cc1	Saccharomyces cerevisiae	broth dilution	ATCC9763		250 µg/mL
OC(Cn1cncn1)(Cn1cncn1)c1ccc(F)cc1F	Saccharomyces cerevisiae				4 µg/mL
C/C=C/C/C=C/CCC(=O)[C@H]1O[C@H]1C(N)=O	Saccharomyces cerevisiae				10 to 12 µM
CC(=O)Nc1ccc(-c2nc(-c3ccc(Oc4ccccc4)cc3)no2)cc1	Clostridioides difficile	broth dilution		48 h	> 50 µg/mL
